# Assays:
# [1] = target: Voltage-gated inwardly rectifying potassium channel KCNH2 (Homo sapiens, UniProt Q12809); test: Displacement of labeled MK-499 from cloned hERG channel expressed in HEK cells; format: cell-based, HEK293
# [2] = tested on: Gerbil, jird; test: Inhibition of GR-73632-induced foot tapping in gerbil at 3 mg/kg, po after 1 hr; format: functional, Meriones; set-up: Activity: scale not given: the % may be the effect or the level left; conditions: for Activity: dose 3 mg/kg; for ED50: Meriones, 1 h, read-out: ID50 (the source's name)
# Procedure, shortened: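 Gerbils dosed orally 1 h before central challenge with the NK1 agonist GR73632, with foot-tapping scored. Plasma drug level at 1 h measured by LC–MS/MS after protein precipitation.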
# [3] = target: Substance-P receptor (Homo sapiens, UniProt P25103); test: Displacement of [125I] labeled substance P from human cloned NK1 receptor expressed in CHO cells; format: cell-based
# Substance-P receptor, sequence (P25103 whole entry): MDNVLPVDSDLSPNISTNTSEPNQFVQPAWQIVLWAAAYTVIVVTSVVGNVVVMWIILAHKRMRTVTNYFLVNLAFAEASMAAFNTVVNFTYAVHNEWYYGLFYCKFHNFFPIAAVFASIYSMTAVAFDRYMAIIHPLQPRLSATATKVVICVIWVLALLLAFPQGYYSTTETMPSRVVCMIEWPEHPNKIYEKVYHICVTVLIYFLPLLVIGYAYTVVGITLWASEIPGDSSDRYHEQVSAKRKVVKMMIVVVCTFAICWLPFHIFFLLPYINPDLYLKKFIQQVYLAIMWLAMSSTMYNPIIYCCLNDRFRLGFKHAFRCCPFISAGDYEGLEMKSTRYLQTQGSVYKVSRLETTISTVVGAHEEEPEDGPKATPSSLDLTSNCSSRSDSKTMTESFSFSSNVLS
# Procedure, shortened: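 Radioligand displacement assay: [¹²⁵I]-labelled substance P bound to cloned human NK1 receptor expressed in CHO cells, measured as the concentration giving IC50; mean ± SD of three determinations.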
# [4] = Half life in rat; format: ADME, organism-based; conditions: in vivo
# [5] = tested on: Gerbil, jird; test: Inhibition of GR-73632-induced foot tapping in po dosed gerbil after 1 hr; format: functional; conditions: Meriones, read-out: ID50 (the source's name)
# Procedure, shortened: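 Gerbils dosed orally 1 h before central challenge with the NK1 agonist GR73632, with foot-tapping scored. […] Plasma drug level at 1 h measured by LC–MS/MS after protein precipitation.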
# [6] = Clearance in rat; format: ADME, organism-based; conditions: in vivo
# Voltage-gated inwardly rectifying potassium channel KCNH2, sequence (Q12809 whole entry): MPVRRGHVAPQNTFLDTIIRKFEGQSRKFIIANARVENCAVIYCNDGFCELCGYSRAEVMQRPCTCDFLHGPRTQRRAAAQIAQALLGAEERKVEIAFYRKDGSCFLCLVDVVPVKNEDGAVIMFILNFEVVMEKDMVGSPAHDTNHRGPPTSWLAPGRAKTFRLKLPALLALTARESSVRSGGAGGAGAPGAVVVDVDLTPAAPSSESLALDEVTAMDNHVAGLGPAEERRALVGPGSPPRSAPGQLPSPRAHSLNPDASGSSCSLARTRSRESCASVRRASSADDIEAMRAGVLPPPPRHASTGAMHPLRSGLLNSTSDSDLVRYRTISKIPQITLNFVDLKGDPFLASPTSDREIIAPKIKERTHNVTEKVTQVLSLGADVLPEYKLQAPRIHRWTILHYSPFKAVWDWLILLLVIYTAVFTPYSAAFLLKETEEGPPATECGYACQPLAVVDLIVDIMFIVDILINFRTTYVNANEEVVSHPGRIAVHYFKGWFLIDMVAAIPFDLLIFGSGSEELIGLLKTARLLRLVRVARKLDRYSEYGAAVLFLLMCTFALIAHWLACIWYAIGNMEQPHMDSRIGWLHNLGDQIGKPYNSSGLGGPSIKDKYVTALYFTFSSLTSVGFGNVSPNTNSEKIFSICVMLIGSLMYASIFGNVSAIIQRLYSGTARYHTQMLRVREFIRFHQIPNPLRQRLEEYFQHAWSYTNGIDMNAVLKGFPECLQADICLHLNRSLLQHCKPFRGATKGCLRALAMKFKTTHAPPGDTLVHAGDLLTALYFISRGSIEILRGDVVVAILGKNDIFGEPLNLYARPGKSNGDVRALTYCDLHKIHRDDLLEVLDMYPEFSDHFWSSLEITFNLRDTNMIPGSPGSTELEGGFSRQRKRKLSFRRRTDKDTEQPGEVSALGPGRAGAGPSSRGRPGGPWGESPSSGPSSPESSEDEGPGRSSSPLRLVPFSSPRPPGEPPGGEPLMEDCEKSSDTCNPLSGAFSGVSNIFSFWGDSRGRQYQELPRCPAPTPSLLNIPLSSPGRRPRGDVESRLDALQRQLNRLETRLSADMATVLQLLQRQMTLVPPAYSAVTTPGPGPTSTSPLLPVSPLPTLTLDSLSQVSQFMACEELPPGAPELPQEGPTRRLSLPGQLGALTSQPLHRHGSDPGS
IC50 [3],SMILES,Ki [1],Activity [2],further results
0.41 nM,C[C@@H]1C[C@H](O[C@H](C)c2cc(C(F)(F)F)cc(C(F)(F)F)c2)[C@@H](c2ccc(F)cc2)CC(=O)N1,–,64%,–
0.23 nM,C[C@@H]1C[C@H](O[C@H](C)c2cc(C(F)(F)F)cc(C(F)(F)F)c2)[C@@H](c2ccc(F)cc2)CNC1=O,2400 nM,–,–
0.64 nM,C[C@@H](O[C@H]1CCNC(=O)C[C@@H]1c1ccc(F)cc1)c1cc(C(F)(F)F)cc(C(F)(F)F)c1,> 9000 nM,0%,–
0.14 nM,C[C@@H](O[C@H]1CCC(=O)NC[C@@H]1c1ccc(F)cc1)c1cc(C(F)(F)F)cc(C(F)(F)F)c1,> 9000 nM,–,half-life [4]: 5.6 h; ED50 [5]: 1.06 mg/kg; clearance [6]: 33 mL/min/kg
0.53 nM,C[C@@H](O[C@H]1CCN(C)C(=O)C[C@@H]1c1ccc(F)cc1)c1cc(C(F)(F)F)cc(C(F)(F)F)c1,> 9000 nM,–,–
0.49 nM,C[C@@H]1C[C@H](O[C@H](C)c2cc(C(F)(F)F)cc(C(F)(F)F)c2)[C@@H](c2ccc(F)cc2)CC(=O)N1C,> 9000 nM,8%,–
0.12 nM,C[C@@H](O[C@H]1CCC(=O)N(C)C[C@@H]1c1ccc(F)cc1)c1cc(C(F)(F)F)cc(C(F)(F)F)c1,–,–,ED50 [2]: 0.64 mg/kg

# Continued, compound first:
SMILES,IC50 [3],Ki [1],Activity [2],further results
C[C@@H](O[C@H]1CCC(=O)N(C)[C@@H](C)[C@@H]1c1ccc(F)cc1)c1cc(C(F)(F)F)cc(C(F)(F)F)c1,–,6700 nM,–,–
C[C@@H](O[C@H]1CCn2c(O)nnc2C[C@@H]1c1ccc(F)cc1)c1cc(C(F)(F)F)cc(C(F)(F)F)c1,0.22 nM,> 9000 nM,–,ED50 [2]: 0.8 mg/kg
C[C@@H](O[C@H]1CCc2nccn2C[C@@H]1c1ccc(F)cc1)c1cc(C(F)(F)F)cc(C(F)(F)F)c1,0.28 nM,–,4%,–
C[C@@H]1C[C@H](O[C@H](C)c2cc(C(F)(F)F)cc(C(F)(F)F)c2)[C@@H](c2ccc(F)cc2)CN(C)C1=O,–,–,5%,–
C[C@@H](O[C@H]1CCn2ccnc2C[C@@H]1c1ccc(F)cc1)c1cc(C(F)(F)F)cc(C(F)(F)F)c1,–,1400 nM,0%,–
C[C@@H]1NC(=O)CC[C@H](O[C@H](C)c2cc(C(F)(F)F)cc(C(F)(F)F)c2)[C@H]1c1ccc(F)cc1,–,> 9000 nM,–,–
